High-throughput results as filed in PubChem.
Compounds with a hit are over-represented: about 0.96% of the library has one in this group of screens.
LAP4 TOR yeast: modulators of TOR pathway LAP4-GFP in S. cerevisiae; S. cerevisiae LAP4-GFP multiplex, flow cytometry GFP, 3 h; median GFP as percent of DMSO wells; GFP response vs DMSO, % at 10 µM; 320,000 tested, 0.34% active; AID 2023;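 active means GFP response vs DMSO above a set limit, about the screen mean plus 3 SD, cut at about 150% in these data; inconclusive means under 70 cell events counted for the yeast strain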
MEP2 TOR yeast: modulators of TOR pathway MEP2-GFP in S. cerevisiae. S. cerevisiae MEP2-GFP strain, flow cytometry GFP, 3 h; 100% = DMSO control level. GFP response vs DMSO, % at 10 µM. 330,000 tested, 0.51% active;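 active means GFP response versus DMSO above a set limit, roughly screen mean plus 3 SD, cut at about 180% in these data; inconclusive means fewer than 70 cells counted for a yeast strain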;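 further: median GFP fluorescence of the barcode-gated MEP2-GFP cells per well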
AGP1-GFP MLPCN: modulators of TOR pathway AGP1-GFP in S. cerevisiae; S. cerevisiae AGP1-GFP multiplex flow cytometry, 3 h; GFP as percent of DMSO wells; GFP response vs DMSO, % at 10 µM; 320,000 tested, 0.02% active; AID 2066;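 active means GFP response relative to DMSO above a set limit, near screen average plus 3 SD, cut at about 150% in these data; inconclusive means fewer than 70 cells counted for the yeast strain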;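 further: median GFP channel fluorescence of the gated AGP1 strain per well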
T cell modulator: T cell immune modulators affecting CD8 T cell-vesicle binding; 330,000 tested, 0.068% active; 2C CD8+ T cell-vesicle binding, flow cytometry; stronger effect = lower value; response (vesicle binding), % at 7 µM;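 active means response, share of CD8 T cells binding vesicles, and their 90th percentile fluorescence all below set limits, cut at about 80% in these data, passing the limit was not always enough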;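 further: values below 100% mean blocked vesicle binding to the CD8+ T cells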
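Assay system – 2C mouse CD8+ T cells · Also added – QL9-loaded Drosophila micro-vesicles · Timing – Cell–vesicle co-incubation 1.5 h at 37 °C, staining 20 min on ice · Signal – flow cytometry of vesicle-bound cells · Measure – percent CD8+ FL2 mean versus row control · Controls – Peptide-free naked vesicles (low) and QL9 vesicles with 0.7% DMSO vehicle (high)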
CIT2 TOR yeast: yeast TOR pathway CIT2-GFP modulation; S. cerevisiae CIT2-GFP strain, flow cytometry, 3 h; 100 means same as DMSO wells; GFP response vs DMSO, % at 10 µM; 320,000 tested, 0.065% active;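 active means GFP response relative to DMSO above a set limit, near the screen mean plus 3 SD, cut at about 150% in these data; inconclusive means Fewer than 70 cells measured for a yeast strain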;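 further: ratio of well median GFP fluorescence to mean of DMSO wells on the plate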
RPL19A-GFP yeast: yeast TOR pathway RPL19A-GFP modulation. S. cerevisiae RPL19A-GFP strain, flow cytometry, 3 h; stronger effect = lower value. percent response vs DMSO, % at 10 µM. 330,000 tested, 0.3% active. AID 2025;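 active means percent response vs DMSO below 50%; inconclusive means fewer than 70 events counted for the yeast strain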;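 further: median channel GFP fluorescence of the barcoded RPL19A-GFP strain; ratio of sample median GFP to plate DMSO average so 100% = DMSO; lower means less RPL19A-GFP as with rapamycin TOR inhibition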
Starred values were filed as active, the others as inactive; i = inactive; ? = inconclusive; . = no result given; [ ] = another dose, or the depositor's remark.

SMILES	LAP4 TOR yeast	MEP2 TOR yeast	AGP1-GFP MLPCN	T cell modulator	CIT2 TOR yeast	RPL19A-GFP yeast
CC(=O)n1nc2nc(C)cc(C)c2c1N	98	101	101	91	102	100
COc1ccc(S(=O)(=O)N(CC(=O)N2CCOCC2)c2ccc(F)cc2)cc1OC	80	221*[may fluoresce red and violet]	?	182	?	?
Cc1cccc(CNC(=O)CCn2ccc3cc(S(=O)(=O)N4CCCC4)ccc32)c1	67	161	?	273	?	17*[may fluoresce violet]
Cc1ccc2c(=O)n3c(nc2c1)C(Cc1ccccc1)NC(=O)c1cc(Cl)ccc1-3 (configuration not stated)	98	98	109	0.0*	99	101
COc1ccc(OC)c(S(=O)(=O)N2CCN(c3ccccc3)CC2)c1	101	102	100	350	103	98
c1nc(C2CCCCC2)cc2cc3c(cc12)OCO3	91	86	88	205	84	89
CCOC(=O)C1CCN(c2cc(=O)n(C3CCCCC3)c(=O)[nH]2)CC1	90	169	68	342	100	98
Cc1ccc(/C=N\NC(=O)C2CN(S(=O)(=O)c3ccccc3)CCN2S(=O)(=O)c2ccccc2)cc1 (configuration not stated)	69	204*[may fluoresce violet]	?	271	?	24*[may fluoresce violet]
CCN(CC)C(=O)Oc1ccc(Cl)c2cccnc12	111	100	96	410	94	101
Cc1ccc(N2C(=O)C(Cl)=C(N3CCCCCC3)C2=O)c(C)c1	87	100	102	0.0*	106	104
CC(=O)C1C(=O)CC(C)(O)C(C(C)=O)C1c1ccc(N(C)C)cc1 (configuration not stated)	104	103	109	323	106	103
O=C(Cc1ccc(O)cc1)NC1CCCCCC1	?	?	?	697	?	42*[may fluoresce violet]
O=C(NC1CCCCC1)C(c1cccnc1)N(C(=O)c1csnn1)c1ccc(F)cc1 (configuration not stated)	95	97	95	442	95	98
O=S(=O)(c1cccc(Br)c1)N1CCN(c2ccnc3cc(Cl)ccc23)CC1	110	113	123	174	174*[may fluoresce green]	95
NS(=O)(=O)c1ccc(CCNC(=O)C2CCN(S(=O)(=O)c3cccc4cccnc34)CC2)cc1	106	103	106	54*	110	103
Cc1ccc(S(=O)(=O)Cn2nnnc2C(CC(C)C)N2CCC(C(N)=O)CC2)cc1 (configuration not stated)	94	99	98	108	105	107
COCCCN1C(=O)C2C(C(=O)Nc3cc(C)cc(C)c3)C3C=CC2(O3)C1C(=O)NC1CCCCC1 (configuration not stated)	88	217*	57	209	86	63
O=S(=O)(NCCc1ccccn1)c1ccc(OC(F)(F)F)cc1	111	112	123	296	171*[may fluoresce green]	95
Clc1ccc2nc(N3CCNCC3)nc(-c3ccccc3)c2c1	?	?	?	381	?	39*[may fluoresce violet]
N=c1c(S(=O)(=O)c2ccccc2)cc2c(=O)n3ccccc3nc2n1CCCN1CCOCC1	88	233*[may fluoresce violet]	?	209	?	86
COc1ccc(S(=O)(=O)N2CCC(Nc3ccccc3Cl)CC2)cc1	73	95	82	486	99	102
COC(=O)c1cc(NC(=O)CC2CCCC2)cc(C(=O)OC)c1	67	143	?	214	?	27*[may fluoresce violet]
CCC1CCCCN1CCCNC(=O)C1CC(=O)N(CCc2ccccc2)C1 (configuration not stated)	92	95	95	462	108	96
CCc1ccc2[nH]c(C(=O)Nc3ccc(C)c(F)c3)cc2c1	88	105	91	167	93	102
Cc1c(OC(C)C(=O)NCCCN2CCOCC2)ccc2c1oc(=O)c1ccccc12 (configuration not stated)	91	162	?	i	?	26*[may fluoresce violet]
SMILES	LAP4 TOR yeast	MEP2 TOR yeast	AGP1-GFP MLPCN	T cell modulator	CIT2 TOR yeast	RPL19A-GFP yeast
CN(O)/C=C1\C(=O)Nc2ccccc21	104	112	.	427	108	100
COc1ccc(C)cc1NC(=O)C(Sc1nnc(-c2ccncc2)n1-c1ccc(Cl)cc1)c1ccccc1 (configuration not stated)	92	100	104	136	102	103
N#Cc1ccccc1OCC(=O)OCC(=O)N1CCN(C(=O)c2ccco2)CC1	101	107	76	689	109	97
CCOP(=O)(OCC)C(Nc1cccc([N+](=O)[O-])c1)c1ccc(N(C)C)cc1 (configuration not stated)	103	103	77	126	86	86
Cc1nc(N)sc1-c1csc(Nc2ccc(Cl)cn2)n1	164*	95	96	333	93	91
COc1ccc(NS(=O)(=O)c2cccc3ccccc23)cc1	183*	93	96	417	87	71
Cn1nc(C(C)(C)C)c([N+](=O)[O-])c1C(=O)N1CCOCC1	70	231*[may fluoresce violet]	?	341	?	48*[may fluoresce violet]
CCc1cc(=O)oc2c(C)c(OCC(=O)N3CCCc4ccccc43)ccc12	95	248*[may fluoresce violet]	?	568	?	38*[may fluoresce violet]
CC(NS(=O)(=O)c1ccc(OCC(=O)NCc2ccncc2)cc1)c1ccccc1 (configuration not stated)	103	107	104	558	104	105
O=C(Nc1cccc(Cl)c1N1CCCC1)c1ccc([N+](=O)[O-])o1	211*	82	81	327	67	82
COc1ccc(CN2CCN(Cc3ccc(C(F)(F)F)cc3)CC2)cc1	92	105	101	453	104	109
COc1ccc(CCn2c(=N)c(C(=O)NC3CCCC3)cc3c(=O)n4ccccc4nc32)cc1	97	99	97	447	96	99
O=S(=O)(Nc1ccc(Br)cc1)c1cccc2nonc12	152*	95	116	270	91	80
Cc1cccc(C)c1OCC(=O)NCc1ccccc1	80	277*[may fluoresce violet]	?	81	?	42*[may fluoresce violet]
CC(C)C1N(C(N)=S)N=CC1(C)C (configuration not stated)	.	664*[may fluoresce violet]	.	508	.	49*[may fluoresce violet]
O=C(O)CC(NC(=O)/C(=C/c1ccccc1)NC(=O)c1ccccc1)c1ccccc1 (configuration not stated)	44	261*[may fluoresce violet]	?	428	?	37*[may fluoresce violet]
